# Results collected from several papers.
# Each line is one published result; the experiments were not run side by side.
# Medium: plasma
Compound,test system,conditions,measurement,result
N#Cc1[nH]nnc1-c1cc(Cl)cc(/C=C/c2cccc(C(F)(F)F)c2)c1,male Sprague-Dawley rat,"oral, 10 mg/kg",AUC,16700 ng·h/mL
Oc1c(Br)cc(Cl)c2cccnc12,Sprague-Dawley rat,"oral, 20 mg/kg",AUC(0-inf),4500 ng·h/mL
N#Cc1[nH]nnc1-c1cccc(OCc2cc(C(F)(F)F)ccc2C(F)(F)F)c1,male Sprague-Dawley rat,"oral, 10 mg/kg",AUC,46400 ng·h/mL
Cc1noc(-c2cc3cc(-c4nc(C(=O)NCc5ccncc5)[nH]c4C)ccc3[nH]2)n1,Sprague-Dawley rat,"intravenous, 1 mg/kg",AUC,3 µM·h
C=CC(=O)N1CC2CC(n3nc(-c4ccc(C(=O)Nc5ccccn5)cc4)c4c(N)ncnc43)CC2C1 (centres unmarked),male Wistar rat,"oral, 300 mg/kg",AUC(0-t),80700 ng·h/mL
CC[C@H](C)[C@H](NC(=O)[C@H](Cc1ccccc1)NC(=O)[C@H](CCC(=O)O)NC(=O)[C@H](CCCNC(=N)N)NC(=O)[C@H](C)NC(=O)[C@H](C)NC(=O)[C@H](CCC(N)=O)NC(=O)[C@H](CCC(=O)O)NC(=O)[C@H](CCC(=O)O)NC(=O)[C@H](CC(C)C)NC(=O)[C@H](Cc1ccc(O)cc1)NC(=O)[C@H](CO)NC(=O)[C@H](CO)NC(=O)[C@@H](NC(=O)[C@H](CC(=O)O)NC(=O)[C@H](CO)NC(=O)[C@@H](NC(=O)[C@H](Cc1ccccc1)NC(=O)[C@@H](NC(=O)CNC(=O)[C@H](CCC(=O)O)NC(=O)[C@H](C)NC(=O)CCc1c[nH]cn1)[C@@H](C)O)[C@@H](C)O)C(C)C)C(=O)N[C@@H](C)C(=O)N[C@@H](Cc1c[nH]c2ccccc12)C(=O)N[C@@H](CC(C)C)C(=O)N[C@H](C(=O)N[C@@H](CCCNC(=N)N)C(=O)NCC(=O)N[C@@H](CCCNC(=N)N)C(=O)N[C@@H](CCCCNC(=O)COCCOCCNC(=O)COCCOCCNC(=O)CC[C@H](NC(=O)CCCCCCCCCCCCCCCCC(=O)O)C(=O)O)C(=O)O)C(C)C,rat,"subcutaneous, 20 nmol/kg",AUC,1.98 µM·h
CCOC(=O)[C@@]12C[C@@H]1[C@@H](n1ccc3c(NC)nc(C#Cc4ccc(Cl)s4)nc31)[C@H](O)[C@@H]2O,male Sprague-Dawley rat,"intravenous, 0.5 mg/kg",AUC(0-inf),31.1 ng·h/mL
COc1cc2c3c(n(CCCN4CCOCC4)c(=O)c2cc1OC)-c1cc2c(cc1C3=O)OCO2,female Fischer 344 rat,"intravenous, 12 mg/m², single dose",AUC(0-inf),403 ng·h/mL
CCc1cc(C(=O)NC)c2nccc(N3CCc4c(cc(Cn5ccnc5)cc4-c4cn(C)nc4C(F)(F)F)C3=O)c2c1,male Sprague-Dawley rat,"oral, 100 mg/kg, single dose",AUC(0-t),37200 ng·h/mL
CCNC(=O)c1nc(-c2ccc3[nH]c(-c4nc(C)no4)cc3c2)c(C)[nH]1,Sprague-Dawley rat,"intravenous, 1 mg/kg",AUC,2.4 µM·h
N#Cc1ccc(Nc2nc(N)cc(Oc3c(F)cc(-c4ccc(C#N)cc4)cc3F)n2)cc1,Sprague-Dawley rat,"oral, 5 mg/kg",AUC,100 ng·h/mL
